Source: publication PMC9907348 (Molecular Pharmaceutics, 2023)

Assay: Intravital two-photon microscopy of renal disposition
Assay type: in vivo, Munich Wistar Frömter rats
Settings: rat; for course of subapical brush border fluorescence / vascular fluorescence after infusion: single iv bolus ∼300 μg/kg; for course of subapical brush border fluorescence: infusion movie ∼2 min 10 s to 300 s
Summary of the method: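 Munich Wistar Frömter rats (9–12 weeks), fed ad libitum, with temperature monitored. Outer-cortex glomeruli with visible S1 proximal tubule openings were marked before a bolus of TAMRA- or TAMRA/QSY7-labelled peptide via an indwelling jugular line. 40 kDa FITC-dextran outlined the brush border. Two-photon excitation was at 800 nm (2.0% transmissivity), imaging for ~60 min. Fluorescence was measured over capillary-loop and subapical brush border regions.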

[1] = iv, intravital two-photon microscopy
[2] = intravital two-photon microscopy
[3] = iv, postinjection, 40 kDa FITC-dextran given just before

Row | Substance | glomerular filtration [1] | proximal tubule (PTEC) binding and endocytosis [1] | course of subapical brush border fluorescence | vascular fluorescence after infusion [2] | time at which fluorescence was detected within apical vesicular arrangements [3] [s] | time at which fluorescence within apical vesicular arrangements became marked [3] [s]
1 | 5-TAMRA exenatide [TAMRA-Ex] | rapid glomerular filtration | rapid and extensive proximal tubule binding and endocytosis | rapid appearance | immediate and pronounced detection of fluorescence | – | –
2 | 5-TAMRA-QSY7 exenatide [FRET-Ex] | – | – | protracted linear increase | virtually undetectable | ≤ 80 | ≤ 200
